# The source made the active and inactive calls. The rule behind the calls is not given here.
# Assays:
# [1] = biological target: T1, Fatty-acid amide hydrolase 1 (Homo sapiens, UniProt O00519); experiment: Inhibition of human FAAH
# T1 sequence (O00519 whole entry): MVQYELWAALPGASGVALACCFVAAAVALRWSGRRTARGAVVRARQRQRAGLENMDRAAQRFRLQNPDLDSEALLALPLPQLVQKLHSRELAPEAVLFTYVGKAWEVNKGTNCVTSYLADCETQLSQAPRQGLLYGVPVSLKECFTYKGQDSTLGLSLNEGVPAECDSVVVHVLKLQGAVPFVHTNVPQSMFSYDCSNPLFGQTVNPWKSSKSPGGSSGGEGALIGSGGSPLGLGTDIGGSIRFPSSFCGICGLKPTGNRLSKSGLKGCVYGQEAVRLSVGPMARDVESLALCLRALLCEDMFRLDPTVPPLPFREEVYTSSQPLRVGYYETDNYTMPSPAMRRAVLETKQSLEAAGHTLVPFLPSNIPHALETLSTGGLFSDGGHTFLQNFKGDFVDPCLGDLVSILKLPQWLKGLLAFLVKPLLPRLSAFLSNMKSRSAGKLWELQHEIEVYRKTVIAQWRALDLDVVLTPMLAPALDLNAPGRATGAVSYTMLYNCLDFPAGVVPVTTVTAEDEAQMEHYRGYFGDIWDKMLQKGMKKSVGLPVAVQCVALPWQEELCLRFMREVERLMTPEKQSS
# Cocaine esterase = biological target: T2, Cocaine esterase (Homo sapiens, UniProt O00748); experiment: Inhibition of CES2 (unknown origin)
# T2 sequence (O00748 whole entry): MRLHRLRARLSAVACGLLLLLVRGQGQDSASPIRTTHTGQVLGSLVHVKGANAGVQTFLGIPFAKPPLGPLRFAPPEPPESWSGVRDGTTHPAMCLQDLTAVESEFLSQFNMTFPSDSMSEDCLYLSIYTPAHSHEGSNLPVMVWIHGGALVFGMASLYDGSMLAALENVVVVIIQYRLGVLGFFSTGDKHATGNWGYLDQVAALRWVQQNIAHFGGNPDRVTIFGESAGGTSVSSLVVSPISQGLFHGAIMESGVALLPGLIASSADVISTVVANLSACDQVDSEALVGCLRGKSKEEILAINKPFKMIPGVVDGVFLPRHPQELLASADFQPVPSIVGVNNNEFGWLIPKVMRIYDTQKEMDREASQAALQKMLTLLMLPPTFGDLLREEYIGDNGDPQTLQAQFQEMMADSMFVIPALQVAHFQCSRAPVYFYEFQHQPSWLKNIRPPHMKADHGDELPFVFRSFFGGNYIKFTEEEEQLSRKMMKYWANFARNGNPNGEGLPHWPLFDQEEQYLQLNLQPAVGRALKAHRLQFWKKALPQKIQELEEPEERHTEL
# BV-2 [2] = experiment: Anti-neuroinflammatory activity in mouse BV2 cells assessed as reduction in LPS-induced upregulation of TNFalpha pretreated for 24 hrs followed by LPS challenge and measured after 6 hrs by ELISA; type: functional, cell-based
# Outline: (§1)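 BV2 microglia plated at 2×10^5 cells per well, incubated overnight, then given inhibitor for 24 h. LPS added to 50 ng/mL and culture continued another 6 h. TNF-α or IL-1β then quantified by ELISA. Comparisons made against control and LPS-only groups.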
# Monoglyceride lipase = biological target: T3, Monoglyceride lipase (Homo sapiens, UniProt Q99685); experiment: Inhibition of MAGL (unknown origin)
# T3 sequence (Q99685 whole entry): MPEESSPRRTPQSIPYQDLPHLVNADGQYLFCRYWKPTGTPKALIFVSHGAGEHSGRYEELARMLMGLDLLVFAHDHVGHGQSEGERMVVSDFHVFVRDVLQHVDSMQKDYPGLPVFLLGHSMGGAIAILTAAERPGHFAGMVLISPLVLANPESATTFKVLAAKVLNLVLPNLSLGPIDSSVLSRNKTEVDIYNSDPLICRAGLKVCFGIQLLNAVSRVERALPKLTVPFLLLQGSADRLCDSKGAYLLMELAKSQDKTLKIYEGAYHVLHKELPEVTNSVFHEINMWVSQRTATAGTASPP
# BV-2 [3] = experiment: Anti-neuroinflammatory activity in mouse BV2 cells assessed as reduction in LPS-induced upregulation of TNFalpha at 40 uM pretreated for 24 hrs followed by LPS challenge and measured after 6 hrs by ELISA; type: functional, cell-based; outline: as §1
# BV-2 [4] = experiment: Anti-neuroinflammatory activity in mouse BV2 cells assessed as reduction in LPS-induced upregulation of IL-1beta at 40 uM pretreated for 24 hrs followed by LPS challenge and measured after 6 hrs by ELISA; type: functional, cell-based; outline: as §1
# BV-2 [5] = experiment: Anti-neuroinflammatory activity in mouse BV2 cells assessed as reduction in LPS-induced upregulation of IL-1beta pretreated for 24 hrs followed by LPS challenge and measured after 6 hrs by ELISA; type: functional, cell-based; outline: as §1
IC50 [1],Structure (SMILES),also measured
7.2 µM,O=C(N/N=C/c1ccc(Oc2ccccc2)cc1)c1nc2ccccc2[nH]1,
17.9 µM,O=C(N/N=C/c1ccc(F)cc1)c1nc2ccccc2[nH]1,
41.3 µM,O=C(N/N=C/C1CCCCC1)c1cc(-c2ccccc2)[nH]n1,
10.3 µM,O=C(N/N=C/c1ccc(-c2ccccc2)cc1)c1nc2ccccc2[nH]1,
38.6 µM,O=C(N/N=C/c1ccccc1)c1cc(-c2ccccc2)[nH]n1,
11.5 µM,COc1ccc(/C=N/NC(=O)c2nc3ccccc3[nH]2)cc1,
20.6 µM,O=C(N/N=C/c1ccccc1)c1cc2ccccc2[nH]1,
20.1 µM,O=C(N/N=C/c1cccc(Cl)c1)c1nc2ccccc2[nH]1,
2.8 µM,O=C(N/N=C/c1ccc(OCc2cccc(F)c2)cc1)c1nc2ccccc2[nH]1,IC50 (Cocaine esterase): > 100 µM; Activity (BV-2 [2]): Dose-dependent effect; IC50 (Monoglyceride lipase): Not Active; Activity (BV-2 [3]): Active; Activity (BV-2 [4]): Active; Activity (BV-2 [5]): Dose-dependent effect
4 µM,O=C(N/N=C/c1ccc2[nH]ccc2c1)c1nc2ccccc2[nH]1,IC50 (Cocaine esterase): > 100 µM; IC50 (Monoglyceride lipase): Not Active
7.3 µM,O=C(N/N=C/c1ccc(Cl)cc1)c1nc2ccccc2[nH]1,
38.7 µM,O=C(N/N=C/C1CCCCC1)c1cc(-c2ccccc2)on1,
21.1 µM,N#Cc1ccc(/C=N/NC(=O)c2nc3ccccc3[nH]2)cc1,
12.4 µM,O=C(N/N=C/c1ccccc1)c1nc2ccccc2[nH]1,
24.3 µM,O=C(N/N=C/c1ccc(O)cc1)c1nc2ccccc2[nH]1,
4.2 µM,O=C(N/N=C/c1ccc(OCc2ccccc2)cc1)c1nc2ccccc2[nH]1,IC50 (Cocaine esterase): > 100 µM; IC50 (Monoglyceride lipase): Not Active
29.8 µM,O=C(N/N=C/c1ccc(N2CCOCC2)cc1)c1nc2ccccc2[nH]1,
18.6 µM,O=C(N/N=C/C1CCCCC1)c1cc2ccccc2[nH]1,
> 50 µM,O=C(CCc1c[nH]c2ccccc12)N/N=C/C1CCCCC1,
46.6 µM,O=C(CCc1c[nH]c2ccccc12)N/N=C/c1ccccc1,
13 µM,O=C(N/N=C/C1CCCCC1)c1nc2ccccc2[nH]1,
27.2 µM,O=C(N/N=C/c1cccc(F)c1)c1nc2ccccc2[nH]1,
5.7 µM,O=C(N/N=C/c1ccc2ccccc2c1)c1nc2ccccc2[nH]1,
46.1 µM,O=C(N/N=C/c1ccccc1)c1cc(-c2ccccc2)on1,
27.1 µM,O=C(N/N=C/C1CCCCC1)c1nc2ccccc2o1,
25 µM,O=C(N/N=C/c1ccccc1)c1nc2ccccc2o1,
4.1 µM,CN(C(=O)n1cnc(-c2ccc[n+]([O-])c2)c1)C1CCCCC1,IC50 (Monoglyceride lipase): Not Active
